We go through 7 compounds from ChEMBL document CHEMBL4382237, “Design, Synthesis, and Biological Evaluation of 2-Nitroimidazopyrazin-one/-es with Antitubercular and Antiparasitic Activity” (J Med Chem, 2018).

Data set [1] has as its system Trypanosoma brucei brucei. In words: Antiparasitic activity against bloodstream form of Trypanosoma brucei brucei strain 427 after 48 hrs by resazurin dye-based assay. It counts as functional, organism-based. To be noted: for IC50: strain 427, 48 h.
The test system of data set [2] is Giardia intestinalis. The data set is described as follows: Antiparasitic activity against Giardia lamblia WB trophozoites after 24 to 48 hrs by CellTiter-Glo luminescent cell viability assay. To be noted: Giardia duodenalis. (In general: Cellular ATP, detected with luciferase, serves as a proxy for viable cell number.)
The subject of data set [3] is Entamoeba histolytica. The data set is described as follows: Antiparasitic activity against Entamoeba histolytica HM-1:IMSS trophozoites after 24 to 48 hrs by CellTiter-Glo luminescent cell viability assay. It counts as functional, organism-based. The gist of the method:
(§1)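 Axenic trophozoites were kept in TYI-S-33 with penicillin (100 U/mL) and streptomycin (100 µg/mL) and harvested in log phase. 5000 parasites per well were exposed to a final 8-point two-fold series of 0.39–50 µM, from 10 mM DMSO stocks. Plates were incubated 24–48 h at 37 °C under anaerobic conditions. ATP luminescence viability was read in triplicate. Percent inhibition is given at the highest concentration tested.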

For data set [4], the system named is Giardia intestinalis. The data set is described as follows: Antiparasitic activity against Giardia lamblia WB trophozoites after 24 to 48 hrs by CellTiter-Glo luminescent cell viability assay. To be noted: Giardia duodenalis.
The subject of data set [5] is Entamoeba histolytica. In words: Antiparasitic activity against Entamoeba histolytica HM-1:IMSS trophozoites assessed as inhibition of parasitic growth at 50 uM after 24 to 48 hrs by CellTiter-Glo luminescent cell viability assay relative to control. It counts as functional. To be noted: read-out: GI. A digest of the protocol:
as §1

For data set [6], the system named is Mycobacterium tuberculosis. The data set is described as follows: Antibacterial activity against non-replicating Mycobacterium tuberculosis H37Rv after 5 days under hypoxic condition by resazurin dye-based fluorescence assay. It counts as functional. To be noted: 120 h. The gist of the method: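 Same H37Rv inoculum (OD600 0.001, ~2 x 10^4 CFU/mL) in 7H9S with serially diluted compound. Plates held 5 days at 0.1% oxygen, then resazurin plus Tween-80 added.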

For data set [7] the following is noted: buffer, 24 h, 200 µM.
The conditions of data set [8]: buffer, pH 7.4, 24 h, 200 µM.
The nature of data set [9]: physchem. To be noted: water.
Data set [10] can be described thus: physchem. To be noted: PBS, pH 7.4.
Data set [11] is described as follows: Apparent permeability across apical to basolateral side in human Caco2 cells assessed as mean drug recovery at 2 uM after 2 hrs by lucifer yellow dye-based LC-MS/MS analysis. To be noted: caco-2, 2 h. For orientation: Caco-2 cells form a polarised layer with tight junctions and transporters.
The nature of data set [12]: Apparent permeability across basolateral to apical side in human Caco2 cells assessed as mean drug recovery at 2 uM after 2 hrs by lucifer yellow dye-based LC-MS/MS analysis. To be noted: Caco-2.
A further data set concerns Clostridioides difficile. In words: Antibacterial activity against Clostridium difficile 630 ATCC BAA-1382 by broth microdilution assay. It counts as functional. A digest of the protocol: (§2)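 Broth microdilution run essentially per an earlier report. MIC taken as the lowest concentration with no visible growth. Replicates typically agreed within one 2-fold dilution. The median MIC is reported, with a range where the median fell between two tested concentrations.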
Background: Broth dilution looks for growth in wells or tubes with falling amounts of substance.

The nature of data set [13]: Metabolic stability in CD-1 mouse plasma assessed as parent compound remaining at 3 uM after 2 hrs by LC-MS/MS analysis.
A short description of data set [14]: Metabolic stability in CD-1 mouse liver microsomes assessed as parent compound remaining at 3 uM after 2 hrs by LC-MS/MS analysis.
A short description of data set [15]: Metabolic stability in human plasma assessed as parent compound remaining at 3 uM after 2 hrs by LC-MS/MS analysis.
Data set [16] is described as follows: Apparent permeability across basolateral to apical side in human Caco2 cells at 2 uM after 2 hrs by lucifer yellow dye-based LC-MS/MS analysis. To be noted: caco-2, 2 h.
A short description of data set [17]: Protein binding in human plasma at 5 uM after 30 mins by LC-MS/MS analysis based ultrafiltration method. To be noted: 0.5 h.
Data set [18] can be described thus: Apparent permeability across apical to basolateral side in human Caco2 cells at 2 uM after 2 hrs by lucifer yellow dye-based LC-MS/MS analysis. To be noted: caco-2, 2 h.
A short description of data set [19]: Metabolic stability in human liver microsomes assessed as parent compound remaining at 3 uM after 2 hrs by LC-MS/MS analysis.
In the next data set the test system is HepG2. The data set is described as follows: Cytotoxicity against human HepG2 cells after 24 hrs by resazurin dye-based fluorescence assay. To be noted: hepg2, 24 h. Format: cell-based. The gist of the method: (§3)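 HEK293 (3000/well) and HepG2 (5000/well) were grown 24 h in DMEM with 10% FBS at 37 °C, 5% CO2. Cells were then exposed 24 h to a dilution series up to 100 µM (0.5% DMSO). 5 µM resazurin was added for 2 h, read at ex 560/em 590. 1% Triton X-100 served as lysis control. CC50 was derived from the curves.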

The subject of the next data set is Candida albicans. In words: Antifungal activity against Candida albicans ATCC 90028 by broth microdilution assay. Format: functional. A digest of the protocol:
as §2

The subject of the next data set is Escherichia coli. The data set is described as follows: Antibacterial activity against Escherichia coli ATCC 25922 by broth microdilution assay. It counts as functional. The gist of the method: as §2
For the next data set, the system named is Cryptococcus neoformans. The data set is described as follows: Antifungal activity against Cryptococcus neoformans H99 ATCC […] broth microdilution assay. It counts as functional. To be noted: var. grubii H99 ATCC 208821. A digest of the protocol:
as §2

Another data set deals with HEK293. In words: Cytotoxicity against HEK293 cells after 24 hrs by resazurin dye-based fluorescence assay. Format: cell-based. To be noted: human, hek293, 24 h. The gist of the method: as §3
The next data set has as its system Pseudomonas aeruginosa. In words: Antibacterial activity against Pseudomonas aeruginosa ATCC 27853 by broth microdilution assay. Format: functional. The gist of the method:
as §2

Data set [20] concerns Mycobacterium tuberculosis. The data set is described as follows: Antibacterial activity against Mycobacterium tuberculosis H37Rv after 5 days under normoxic condition by resazurin dye-based fluorescence assay. Format: functional, organism-based. The gist of the method:
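H37Rv grown in 7H9/ADC/glycerol/Tyloxapol to mid-exponential phase, diluted to OD600 0.001 (~2 x 10^4 CFU/mL) in 7H9S with serially diluted compound. Incubated 5 days at 37 °C, then resazurin and Tween-80 added. Fluorescence (ex 530/em 590 nm) read after 24 h, normalised to no-drug and no-bacteria wells.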

A further data set concerns Acinetobacter baumannii. In words: Antibacterial activity against Acinetobacter baumannii ATCC 19606 by broth microdilution assay. Format: functional. To be noted: ATCC 19606 = CIP 70.34 = JCM 6841. A digest of the protocol:
as §2

In a further data set the test system is Klebsiella pneumoniae. The data set is described as follows: Antibacterial activity against Klebsiella pneumoniae 700603 by broth microdilution assay. It counts as functional. The gist of the method: as §2
For a further data set, the system named is Staphylococcus aureus. The data set is described as follows: Antibacterial activity against methicillin-resistant Staphylococcus aureus ATCC […] by broth microdilution assay. Format: functional.

Values after ≈ are worked out from the molar mass of the structure shown. Active and inactive are the calls of the source. A value given as a limit tells only on which side of the number the result lay.

Take `O=c1c2nccn2ccn1Cc1ccccc1`: the outcome (in [1]; with Giardia intestinalis [2]; in the data set on Entamoeba histolytica [3]) was inactive.
For orientation: MIC means the smallest concentration in the dilution series that meets the test's criterion for growth inhibition. High values mean a less susceptible organism, low ones a more susceptible organism. Regarding `CC(=O)OCCOc1nc(C)cn2cc([N+](=O)[O-])nc12`, the IC50 was above 40 µM in data set [1] (read-out: IC50), above 39.8 µM in [1] (read-out: pIC50 (converted)), 21 µM in the data set on Giardia intestinalis [4] and 20 µM in the data set with Giardia intestinalis [4] (read-out: pIC50 (converted)). In addition, the inhibition of growth at 50 µM in the data set with Entamoeba histolytica [5] was determined as 42%. Also, the MIC in data set [6] was above 32 mg/L.
For orientation: kinetic solubility means the concentration staying in solution when a stock, usually in DMSO, is diluted into the medium. For the compound `CC(=O)OCCn1c(-c2ccccc2)cn2cc([N+](=O)[O-])nc2c1=O`, the “log(Kinetic_solubility)” value in data set [7] and in data set [8] was above -4 in each case. Also, the IC50 was 0.86 µM in [1] (read-out: IC50); 0.794 µM in [1] (read-out: pIC50 (converted)); 11 µM in the data set on Giardia intestinalis [4]; 10 µM in the data set with Giardia intestinalis [4] (read-out: pIC50 (converted)); 34 µM with Entamoeba histolytica [3] (read-out: IC50); 31.6 µM in the data set on Entamoeba histolytica [3] (read-out: pIC50 (converted)). Also, the kinetic solubility at 24 h, 200 µM in “physchem [9]” and in the data set “physchem [10]” was above 100 µM each time. This compound had an MIC in data set [6] above 32 mg/L.
In the case of `C[C@H]1O[C@@H](O[C@H]2[C@@H](O)C[C@H](O[C@H]3[C@@H](O)C[C@H](O[C@H]4CC[C@@]5(C)[C@H](CC[C@@H]6[C@@H]5C[C@@H](O)[C@]5(C)[C@@H](C7=CC(=O)OC7)CC[C@]65O)C4)O[C@@H]3C)O[C@@H]2C)C[C@H](O)[C@@H]1O` [DIGOXIN], the Drug recovery in data set [11] was below 72%. Moreover, the recovery at 2 h, 2 µM in data set [12] came out at 88%.
A word on the Papp: it is the rate of passage across a membrane or cell layer, normalised by area and donor concentration. As for `O=c1c2nc([N+](=O)[O-])cn2ccn1Cc1ccc(OC(F)(F)F)cc1`, the MIC against Clostridioides difficile is above 64 mg/L. For the same compound, the Stability in [13], in data set [14], in [15] and in data set [19] was above 99% in each case. Also, in data set [11], the Drug recovery is 83%. The Papp in [16] was determined as 220 nm/s; in data set [18], 250 nm/s. In addition, in [17], the PPB amounted to 98%. For the same compound, the recovery at 2 h, 2 µM in [12] came out at 97%.
With `O=[N+]([O-])c1cn2c(n1)OC[C@@H](OCc1ccc(OC(F)(F)F)cc1)C2` [PRETOMANID], the Drug recovery in data set [11] came to 81%. The Papp in [16] was found to be 220 nm/s; in data set [18], 290 nm/s. The recovery at 2 h, 2 µM in data set [12] came to 101%.
One may read the CC50 as the concentration that lowers cell viability or growth by half. A low value points to harm at low concentration. In the case of `O=c1c2nc([N+](=O)[O-])cn2ccn1Cc1ccc(F)cc1`, the CC50 in the data set with HepG2 and with HEK293 was above 100 µM in each case. Further, the MIC against Candida albicans was above 32 mg/L; against Clostridioides difficile it was above 64 mg/L; in the data set with Escherichia coli, above 32 mg/L; with Cryptococcus neoformans it was above 32 mg/L; in the data set on Pseudomonas aeruginosa, above 32 mg/L; in data set [20], 1 mg/L (≈ 3.47 µM). Besides, the MIC was above 32 mg/L with Acinetobacter baumannii, above 32 mg/L in the data set on Klebsiella pneumoniae, 2 mg/L (≈ 6.94 µM) in data set [6] and above 32 mg/L in the data set on Staphylococcus aureus. The IC50 in [1] (read-out: IC50) is 2.9 µM; in data set [1] (read-out: pIC50 (converted)) it was 3.16 µM; in the data set with Giardia intestinalis [4] it was 6.4 µM; in the data set on Giardia intestinalis [4] (read-out: pIC50 (converted)), 6.31 µM; in the data set on Entamoeba histolytica [3] (read-out: IC50) it was above 50 µM. For the same compound, the Stability is recorded as above 99% in data set [13], above 99% in [14], 98% in data set [15] and 99% in [19]. The PPB in data set [17] is recorded as 82%.
